Legend:
Settings in all cases: stereoisomer not certain
[1] = target: T1, UniProt Q8VFP5
T1 sequence (whole entry): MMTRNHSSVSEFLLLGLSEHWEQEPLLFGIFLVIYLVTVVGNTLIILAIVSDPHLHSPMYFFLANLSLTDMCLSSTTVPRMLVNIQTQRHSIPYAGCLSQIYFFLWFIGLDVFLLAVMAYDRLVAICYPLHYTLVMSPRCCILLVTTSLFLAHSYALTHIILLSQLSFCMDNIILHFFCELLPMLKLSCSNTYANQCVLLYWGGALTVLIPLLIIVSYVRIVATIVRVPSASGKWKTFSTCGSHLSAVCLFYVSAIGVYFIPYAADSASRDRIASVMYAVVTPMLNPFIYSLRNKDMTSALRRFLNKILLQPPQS
Procedure, shortened: (§1)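 Assay methods differ from source to source, frequently being transient luciferase assays in mammalian cell lines. For each receptor–molecule pair, the label responsive (active) applies when the original authors judged the measured signal statistically different from baseline, and non-responsive (inactive) applies otherwise.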

[2] = target: T2, UniProt Q8VFZ6
T2 sequence (whole entry): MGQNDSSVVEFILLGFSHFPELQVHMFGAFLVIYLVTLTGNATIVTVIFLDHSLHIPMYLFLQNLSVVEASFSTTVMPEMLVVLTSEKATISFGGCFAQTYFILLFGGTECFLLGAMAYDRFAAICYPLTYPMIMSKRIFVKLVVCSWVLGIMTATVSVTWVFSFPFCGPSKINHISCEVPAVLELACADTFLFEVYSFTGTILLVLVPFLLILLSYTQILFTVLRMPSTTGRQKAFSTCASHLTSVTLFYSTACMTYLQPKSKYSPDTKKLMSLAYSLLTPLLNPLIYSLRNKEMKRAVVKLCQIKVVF
Procedure, shortened: as §1

[3] = target: T3, UniProt Q8VG01
T3 sequence (whole entry): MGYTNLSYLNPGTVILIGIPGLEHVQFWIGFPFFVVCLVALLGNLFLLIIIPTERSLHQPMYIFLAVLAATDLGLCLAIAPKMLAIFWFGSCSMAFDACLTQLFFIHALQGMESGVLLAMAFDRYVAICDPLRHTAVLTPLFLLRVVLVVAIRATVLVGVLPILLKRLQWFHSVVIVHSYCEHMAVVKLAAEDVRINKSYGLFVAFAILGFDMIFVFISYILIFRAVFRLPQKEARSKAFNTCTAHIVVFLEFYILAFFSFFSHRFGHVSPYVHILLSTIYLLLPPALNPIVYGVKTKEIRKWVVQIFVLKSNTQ
Procedure, shortened: as §1

[4] = target: T4, UniProt Q8VG22
T4 sequence (whole entry): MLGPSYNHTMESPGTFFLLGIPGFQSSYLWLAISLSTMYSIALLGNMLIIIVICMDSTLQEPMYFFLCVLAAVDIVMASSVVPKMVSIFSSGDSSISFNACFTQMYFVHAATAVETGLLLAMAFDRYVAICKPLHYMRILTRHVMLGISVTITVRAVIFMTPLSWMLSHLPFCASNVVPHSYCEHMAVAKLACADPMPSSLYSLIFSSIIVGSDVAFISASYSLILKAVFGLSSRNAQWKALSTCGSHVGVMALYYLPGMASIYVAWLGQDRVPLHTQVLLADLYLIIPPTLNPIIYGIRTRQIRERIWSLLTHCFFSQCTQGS
Procedure, shortened: as §1

[5] = target: T5, UniProt Q8VG27
T5 sequence (whole entry): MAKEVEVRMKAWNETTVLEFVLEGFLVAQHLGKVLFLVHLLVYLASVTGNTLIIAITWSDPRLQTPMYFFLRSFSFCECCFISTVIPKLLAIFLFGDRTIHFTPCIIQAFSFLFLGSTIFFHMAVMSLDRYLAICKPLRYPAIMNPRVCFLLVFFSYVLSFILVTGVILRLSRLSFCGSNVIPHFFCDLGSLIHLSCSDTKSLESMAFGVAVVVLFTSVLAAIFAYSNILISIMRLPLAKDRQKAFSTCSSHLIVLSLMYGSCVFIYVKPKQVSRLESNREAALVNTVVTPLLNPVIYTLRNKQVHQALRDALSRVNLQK
Procedure, shortened: as §1

[6] = target: T6, UniProt Q8VG49
T6 sequence (whole entry): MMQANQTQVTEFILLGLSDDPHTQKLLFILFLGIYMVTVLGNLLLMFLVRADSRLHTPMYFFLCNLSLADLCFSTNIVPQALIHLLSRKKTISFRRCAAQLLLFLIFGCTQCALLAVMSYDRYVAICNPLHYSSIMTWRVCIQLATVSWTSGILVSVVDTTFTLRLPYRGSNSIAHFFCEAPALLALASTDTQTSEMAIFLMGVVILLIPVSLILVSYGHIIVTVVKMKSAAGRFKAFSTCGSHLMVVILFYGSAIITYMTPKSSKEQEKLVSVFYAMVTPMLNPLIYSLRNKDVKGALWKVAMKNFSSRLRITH
Procedure, shortened: as §1

[7] = target: T7, UniProt Q8VG53
T7 sequence (whole entry): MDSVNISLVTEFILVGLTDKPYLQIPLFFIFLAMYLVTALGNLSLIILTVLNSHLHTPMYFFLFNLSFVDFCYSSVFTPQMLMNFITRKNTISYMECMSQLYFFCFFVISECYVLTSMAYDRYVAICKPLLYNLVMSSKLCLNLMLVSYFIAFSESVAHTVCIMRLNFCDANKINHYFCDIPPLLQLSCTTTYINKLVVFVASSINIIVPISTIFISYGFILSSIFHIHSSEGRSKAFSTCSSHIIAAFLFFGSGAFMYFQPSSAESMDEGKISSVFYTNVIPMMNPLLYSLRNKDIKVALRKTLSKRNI
Procedure, shortened: as §1

[8] = target: T8, UniProt Q8VG64
T8 sequence (whole entry): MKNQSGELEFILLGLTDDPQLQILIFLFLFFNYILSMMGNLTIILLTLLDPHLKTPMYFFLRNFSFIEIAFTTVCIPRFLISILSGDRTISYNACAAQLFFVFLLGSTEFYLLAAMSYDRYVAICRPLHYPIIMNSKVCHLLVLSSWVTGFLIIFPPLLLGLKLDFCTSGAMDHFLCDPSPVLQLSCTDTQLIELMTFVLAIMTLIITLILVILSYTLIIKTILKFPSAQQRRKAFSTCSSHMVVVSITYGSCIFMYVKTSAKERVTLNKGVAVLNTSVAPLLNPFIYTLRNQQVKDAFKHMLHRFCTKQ
Procedure, shortened: as §1

[9] = target: T9, UniProt Q8VG77
T9 sequence (whole entry): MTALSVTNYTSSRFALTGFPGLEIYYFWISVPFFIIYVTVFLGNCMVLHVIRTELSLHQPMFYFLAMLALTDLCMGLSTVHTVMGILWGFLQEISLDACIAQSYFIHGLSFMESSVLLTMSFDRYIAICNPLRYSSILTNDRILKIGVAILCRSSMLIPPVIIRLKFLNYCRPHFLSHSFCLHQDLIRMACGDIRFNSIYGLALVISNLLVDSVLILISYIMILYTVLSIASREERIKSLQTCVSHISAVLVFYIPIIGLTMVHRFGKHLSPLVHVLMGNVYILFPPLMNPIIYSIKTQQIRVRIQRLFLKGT
Procedure, shortened: as §1

[10] = target: T10, UniProt Q8VG96
T10 sequence (whole entry): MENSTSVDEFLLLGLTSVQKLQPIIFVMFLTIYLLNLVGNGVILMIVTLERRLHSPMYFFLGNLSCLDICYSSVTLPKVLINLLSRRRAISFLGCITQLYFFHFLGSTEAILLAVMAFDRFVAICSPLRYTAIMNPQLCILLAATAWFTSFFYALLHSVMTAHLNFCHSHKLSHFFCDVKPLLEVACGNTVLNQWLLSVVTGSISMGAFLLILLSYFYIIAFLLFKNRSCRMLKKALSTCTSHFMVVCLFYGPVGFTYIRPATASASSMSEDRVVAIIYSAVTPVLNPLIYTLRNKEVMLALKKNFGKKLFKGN
Procedure, shortened: as §1

[11] = target: T11, UniProt Q8VGB9
T11 sequence (whole entry): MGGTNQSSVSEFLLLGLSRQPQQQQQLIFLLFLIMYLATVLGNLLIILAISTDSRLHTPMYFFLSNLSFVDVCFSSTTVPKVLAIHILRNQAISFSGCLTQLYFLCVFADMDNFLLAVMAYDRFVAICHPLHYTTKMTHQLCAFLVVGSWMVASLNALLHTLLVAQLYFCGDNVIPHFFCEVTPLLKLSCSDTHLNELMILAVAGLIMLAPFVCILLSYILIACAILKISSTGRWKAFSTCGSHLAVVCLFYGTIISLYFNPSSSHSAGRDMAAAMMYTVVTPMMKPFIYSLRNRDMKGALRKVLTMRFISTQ
Procedure, shortened: as §1

[12] = target: UniProt Q8VG26
Procedure, shortened: as §1

[13] = target: UniProt Q8VG28
Procedure, shortened: as §1

Measured: odorant receptor agonist call

Sequence of UniProt Q8VG26 (Q8VG26 as listed by the source): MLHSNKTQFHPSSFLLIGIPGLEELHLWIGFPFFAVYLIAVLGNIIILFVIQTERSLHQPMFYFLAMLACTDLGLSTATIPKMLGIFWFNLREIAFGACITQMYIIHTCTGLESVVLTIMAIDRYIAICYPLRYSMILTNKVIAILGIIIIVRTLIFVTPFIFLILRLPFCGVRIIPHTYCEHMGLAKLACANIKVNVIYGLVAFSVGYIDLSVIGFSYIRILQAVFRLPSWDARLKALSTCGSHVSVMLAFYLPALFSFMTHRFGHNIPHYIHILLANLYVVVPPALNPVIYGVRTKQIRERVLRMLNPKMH
Sequence of UniProt Q8VG28 (Q8VG28 as listed by the source): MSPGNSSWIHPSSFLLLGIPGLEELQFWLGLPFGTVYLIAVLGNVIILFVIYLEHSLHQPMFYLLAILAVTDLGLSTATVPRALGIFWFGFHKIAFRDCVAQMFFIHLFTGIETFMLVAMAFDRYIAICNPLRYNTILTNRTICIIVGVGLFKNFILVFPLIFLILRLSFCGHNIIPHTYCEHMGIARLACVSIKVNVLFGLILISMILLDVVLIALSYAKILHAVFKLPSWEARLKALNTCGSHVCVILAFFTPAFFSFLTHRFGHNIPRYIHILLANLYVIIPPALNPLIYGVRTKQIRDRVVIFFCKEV

CCCCCCCCCCO
not listed: [12] | [13]
inactive: all other assays above

CCCCCCC(C)=O
not listed: [12] | [13]
inactive: all other assays above

C=CCOC(=O)CCCCCC
not listed: [12] | [13]
inactive: all other assays above

CCCC(=O)C(C)=O
active: [4]
not listed: [12] | [13]
inactive: all other assays above

CCCCC(C)=O
active: [11]
not listed: [12] | [13]
inactive: all other assays above

C=C(C)C1CCC(C)C(=O)C1 (stereo not given)
active: [4]
not listed: [12] | [13]
inactive: all other assays above

CC(=O)OCc1ccccc1
active: [4]
not listed: [12] | [13]
inactive: all other assays above

CC(C)=CCCC(C)=CCO
active: [2]
not listed: [12] | [13]
inactive: all other assays above

CCCCC(=O)O
inactive: all assays above

CCCCCCCCCS
active: [2] | [6]
not listed: [12] | [13]
inactive: all other assays above

CCCCCC1=C(C)CCC1=O
active: [4]
not listed: [12] | [13]
inactive: all other assays above

Cc1ccc(OC(=O)C(C)C)cc1
inactive: [1] | [3] | [5] | [7] | [8] | [11]

CSSCc1ccco1
active: [5]
inactive: [1] | [3] | [7] | [8] | [11]

Source: the M2OR odorant receptor database
